Assay results pooled from the literature.
Lines come from different studies, so protocols differ.

Compound | tested on | assay | system | conditions | endpoint | value
C[C@]12CC[C@H]3[C@@H](CCC4=CC(=O)CC[C@@]43C)[C@@H]1CC[C@@H]2O |  | metabolic stability | Sprague-Dawley rat, hepatocytes | 1 µM | half-life | 2.92 min
C=CS(=O)(=O)c1ccc(Nc2nc(OCC3CCCCC3)c3nc[nH]c3n2)cc1 |  |  | male BALB/c mouse, plasma | intraperitoneal, 20 mg/kg, single dose | AUC(0-t) | 137 ng·h/mL
C[C@]12CC[C@H]3[C@@H](CC=C4CC(O)CC[C@@]43CO)[C@@H]1CCC2O (stereo partly shown) |  | metabolic stability | rat, liver microsomes |  | half-life | 19.9 min
CNC(=O)c1ccc(-c2cnn3ccc(C(=O)N(C)c4ccc(Cl)c(C(=O)O)c4)cc23)cc1 |  |  | female C57BL/6 mouse, plasma | oral, 10 mg/kg/day | AUC | 34 ng·h/mL
NCCNC(=O)O[C@H]1CCC[C@@]2(C1)OOC1(O2)C2CC3CC(C2)CC1C3 (stereo partly shown) |  |  | male CD-1 mouse, plasma | intravenous, 3 mg/kg | AUC(0-inf) | 757 ng·h/mL
CNC(=O)c1ccc(-c2cnn3ccc(C(=O)N(C)c4ccc(Cl)c(C(=O)OC)c4)cc23)cc1 |  |  | female C57BL/6 mouse, plasma | oral, 10 mg/kg/day | AUC | 9.1 ng·h/mL
CC(C)C[C@H](NC(=O)[C@H](Cc1ccccc1)NC(=O)[C@H](Cc1ccccc1)NC(=O)Cc1ccc(-c2ccccc2)cc1)C(=O)N[C@@H](CCCCN)C(=O)N[C@@H](CCCNC(=N)N)C(=O)N[C@H](C(=O)N[C@@H](Cc1c[nH]c2ccccc12)C(=O)N[C@@H](CCCCN)C(=O)N[C@@H](CCCNC(=N)N)C(=O)O)C(C)C |  | metabolic stability | rat, liver microsomes | 1 µM | half-life | 5.12 min
CONC(=O)[C@H]1[C@@H](O)[C@@]2(O)c3c(OC)cc(OC)cc3O[C@@]2(c2ccc(OC)cc2)[C@@H]1c1ccccc1 |  | metabolic stability | rat, liver microsomes |  | half-life | 58.3 min
COc1cc(Cl)cc2c(=O)n3c(nc12)[C@@H]1CCCN(C)[C@@H]1CC3 (racemic) | SH-SY5Y | cell growth or viability, ATP luminescence |  | 72 h | CC50 | > 20 µM
Cn1nccc1[C@]1(CNC(=O)c2ccc(F)c(F)c2-c2ccc(C(F)(F)F)cc2)NC(=O)NC1=O |  |  | male C57BL/6 mouse, plasma | oral, 1 mg/kg | bioavailability | 132%
CN1CCN(S(=O)(=O)c2cc([N+](=O)[O-])ccc2N(CCOS(C)(=O)=O)CCOS(C)(=O)=O)CC1 |  |  | female SCID mouse, plasma | intraperitoneal, 5 mg/kg | AUC(0-inf) | 0.5 µM·h
CN1CC[C@H]2c3nc4ccc(Cl)cc4c(=O)n3CC[C@H]21 (racemic) | SH-SY5Y | cell growth or viability, ATP luminescence |  |  | CC50 | > 20 µM
COCC1=N[C@@]2(O)[C@H](C(=O)N(C)OC)[C@@H](c3ccccc3)[C@]3(c4ccc(OC)cc4)Oc4cc(OC)cc(OC)c4[C@]23N1 |  | metabolic stability | male Sprague-Dawley rat, liver microsomes | 1 µM, pH 7.4 | half-life | 74.7 min
